Assay results from ChEMBL document CHEMBL1124996, “Synthesis of antimicrobial agents. 3. Syntheses and antibacterial activities of 7-(4-hydroxypiperazin-1-yl)quinolones” (J Med Chem, 1990).
In brackets after ≈: the same amount, converted by molar mass.

How the values were obtained:
Staphylococcus aureus [1] = test: In vitro antibacterial activity against Staphylococcus aureus FDA […] JC-1; type: functional
Summary of the method: (§1)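 MIC by 2-fold agar dilution on sensitivity test agar (Mueller–Hinton agar per text), in µg/mL.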

Staphylococcus aureus [2] = test: In vitro antibacterial activity against […] aureus IID 803 -; type: functional
Summary of the method: (§2)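 MIC measured by 2-fold serial agar dilution. The growth medium is given as Mueller–Hinton agar in the text and as sensitivity test agar in the table footnote. Value reported in µg/mL.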

Pseudomonas aeruginosa = test: In vitro antibacterial activity against Pseudomonas aeruginosa IFO 3445; type: functional; summary of the method: as §2
Klebsiella pneumoniae = test: In vitro antibacterial activity against Klebsiella pneumoniae PCI-602; type: functional; summary of the method: as §2
Escherichia coli [3] = test: In vivo antibacterial activity against Escherichia coli KC-14 (po); type: functional
Summary of the method: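 Oral protection test in mice infected with E. coli KC-14. Compound suspended in 0.5% sodium CMC and given orally 1 h after infection. ED50 (mg/kg) calculated from cumulative mortality on day 7 after infection by the shortened Weil method, with 95% confidence limits.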

Proteus vulgaris = test: In vitro antibacterial activity against Proteus vulgaris OX-19; type: functional; summary of the method: as §2
Salmonella typhimurium = test: In vitro antibacterial activity against Salmonella Typhimurium IID 971; type: functional, Salmonella enterica subsp. enterica serovar Typhimurium; details: Salmonella enterica; summary of the method: as §2
Serratia = test: (§3) In vitro antibacterial activity against Serratia; type: functional; summary of the method: as §1
Escherichia coli [4] = test: In vitro antibacterial activity against Escherichia coli KC-14
Bacillus subtilis = test: In vitro antibacterial activity against Bacillus subtilis ATCC 6633; type: functional; summary of the method: as §2
[5] = system: Staphylococcus epidermidis; test: In vitro antibacterial activity against Staphylococcus epidermidis IAM 1296; type: functional; summary of the method: as §2
[6] = Concentration of liberated compound in serum after 60 min at the dose of 50 mg/kg (po).; type: functional, organism-based; parameters: dose 50 mg/kg
Summary of the method: (§4)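 ddY male mice (20–25 g, five per group) got 50 mg/kg orally as a 0.5% CMC suspension and were killed by bleeding at 30, 60, 120 or 240 min. Serum was taken after centrifugation at 3000 rpm, 20 min, 4 °C, and deproteinised with 5% aqueous trichloroacetic acid. The released parent quinolone was measured by HPLC with UV detection on an ODS column. Mean ± SE.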

[7] = Acute toxicity on intravenous injection in mice; type: organism-based; details: mouse, in vivo
Summary of the method: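 ddY male mice (20–25 g, five per group) given compound by intravenous injection. Compound was dissolved in 1 N NaOH, then brought up in phosphoric acid–saline buffer (pH 7.2). LD50 was determined 7 days later by the Weil method.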

[8] = Concentration of liberated compound in serum after 30 min at the dose of 50 mg/kg (po).; type: ADME, organism-based; parameters: dose 50 mg/kg; details: in vivo, 0.5 h
Summary of the method: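 ddY male mice (20–25 g, five per group) given 50 mg/kg orally as a suspension in 0.5% CMC and killed by bleeding at 30 min. Serum was separated by centrifugation (3000 rpm, 20 min, 4 °C) and deproteinized with 5% aqueous trichloroacetic acid. Liberated NFLX was quantified by reversed-phase (ODS) HPLC with UV detection. Values are mean ± SE.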

[9] = Concentration of liberated compound in serum after 240 min at the dose of 50 mg/kg (po).; type: functional, organism-based; parameters: dose 50 mg/kg; summary of the method: as §4
[10] = Concentration of liberated compound in serum after 120 min at the dose of 50 mg/kg (po).; type: functional, organism-based; parameters: dose 50 mg/kg; summary of the method: as §4
Escherichia coli [11] = test: (§5) In vitro antibacterial activity against Escherichia coli NHJ JC-2; type: functional, escherichia colin; summary of the method: as §1
[12] = Acute toxicity on oral administration in mice; type: organism-based; details: mouse, in vivo
Summary of the method: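 ddY male mice (20–25 g, five per group) were dosed orally with a suspension in 0.5% sodium carboxymethylcellulose. LD50 was determined 7 days later by the Weil method.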

Serratia marcescens = test: as §3; type: functional; summary of the method: as §2
Escherichia coli [13] = test: as §5; type: functional, escherichia colin; summary of the method: as §2; remark: listed apart in the source
Staphylococcus aureus [14] = test: In vitro antibacterial activity against Staphylococcus aureus FDA 209P JC-1; type: functional; summary of the method: as §2

Compound | MIC (Staphylococcus aureus [1]) | MIC (Staphylococcus aureus [2]) | MIC (Pseudomonas aeruginosa) | MIC (Klebsiella pneumoniae) | ED50 (Escherichia coli [3]) | MIC (Proteus vulgaris) | MIC (Salmonella typhimurium) | MIC (Serratia) | MIC (Escherichia coli [4]) | MIC (Bacillus subtilis) | MIC [5] | LD50 [7] | MIC (Escherichia coli [11]) | LD50 [12] | MIC (Serratia marcescens) | also measured
O=C(O)c1cn(C2CC2)c2cc(N3CCNCC3)c(F)cc2c1=O [CIPROFLOXACIN] | 0.39 µg/mL (≈ 1.18 µM) | 0.78 µg/mL (≈ 2.35 µM) | 0.78 µg/mL (≈ 2.35 µM) | 0.025 µg/mL (≈ 0.0754 µM) | 0.84 mg/kg | 0.05 µg/mL (≈ 0.151 µM) | 0.025 µg/mL (≈ 0.0754 µM) | 0.2 µg/mL (≈ 0.604 µM) | 0.0125 µg/mL (≈ 0.0377 µM) | 0.39 µg/mL (≈ 1.18 µM) | 1.56 µg/mL (≈ 4.71 µM) |  |  |  |  | 
CCn1cc(C(=O)O)c(=O)c2cc(F)c(N3CCNCC3)cc21 [NORFLOXACIN] | 0.39 µg/mL (≈ 1.22 µM) | 1.56 µg/mL (≈ 4.89 µM) | 1.56 µg/mL (≈ 4.89 µM) | 0.1 µg/mL (≈ 0.313 µM) |  | 0.1 µg/mL (≈ 0.313 µM) | 0.05 µg/mL (≈ 0.157 µM) | 0.39 µg/mL (≈ 1.22 µM) | 0.2 µg/mL (≈ 0.626 µM) | 0.39 µg/mL (≈ 1.22 µM) | 3.13 µg/mL (≈ 9.8 µM) | 314 mg/kg | 0.2 µg/mL (≈ 0.626 µM) | > 4000 mg/kg |  | Concentration [6]: 2.8 µg/mL; Concentration [8]: 4140 ng/mL; Concentration [9]: 0.47 µg/mL; Concentration [10]: 1.09 µg/mL
O=C(O)c1cn(C2CC2)c2cc(N3CCN(O)CC3)c(F)cc2c1=O | 0.39 µg/mL (≈ 1.12 µM) | 0.78 µg/mL (≈ 2.25 µM) | 1.56 µg/mL (≈ 4.49 µM) | 0.025 µg/mL (≈ 0.072 µM) | 0.37 mg/kg | 0.05 µg/mL (≈ 0.144 µM) | 0.025 µg/mL (≈ 0.072 µM) |  | 0.025 µg/mL (≈ 0.072 µM) | 0.39 µg/mL (≈ 1.12 µM) | 1.56 µg/mL (≈ 4.49 µM) |  | 0.1 µg/mL (≈ 0.288 µM) | > 4000 mg/kg | 0.78 µg/mL (≈ 2.25 µM) | 
CCn1cc(C(=O)O)c(=O)c2cc(F)c(N3CCN(O)CC3)cc21 |  | 1.56 µg/mL (≈ 4.65 µM) | 12.5 µg/mL (≈ 37.3 µM) | 0.05 µg/mL (≈ 0.149 µM) |  | 0.05 µg/mL (≈ 0.149 µM) | 0.1 µg/mL (≈ 0.298 µM) |  | 0.39 µg/mL (≈ 1.16 µM) | 0.2 µg/mL (≈ 0.596 µM) | 6.25 µg/mL (≈ 18.6 µM) | > 500 mg/kg |  | > 4000 mg/kg | 3.13 µg/mL (≈ 9.33 µM) | MIC (Escherichia coli [13]): 1.56 µg/mL (≈ 4.65 µM); MIC (Staphylococcus aureus [14]): 0.78 µg/mL (≈ 2.33 µM)
